Test results published in ChEMBL document CHEMBL1671797, “Lipophilic derivatives of leu-enkephalinamide: in vitro permeability, stability and in vivo nasal delivery” (Bioorg Med Chem, 2011).
Non-standard residues stand in square brackets, D forms with d. Residues, ends and D or L forms follow the SMILES beside them. Gly(decyl) = CCCCCCCCCC[C@H](N)C(=O)O; Aoc(2) = CCCCCC[C@H](N)C(=O)O

How the values were obtained:
Plasma [1] = assay: Stability of the compound in human plasma by HPLC analysis; assay type: ADME, cell-free
Outline: (§1)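 Compound at 1 mg/mL in PBS mixed 1:1 with human plasma from healthy volunteers at 37 °C. Aliquots taken at set times, put on ice, proteins precipitated with acetonitrile, spun 10,000 rpm 10 min. Supernatant run on C18 RP-HPLC (water/acetonitrile/TFA gradient), detection at 214 nm. Percent of initial peptide remaining plotted against time.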

[2] = Stability of the compound in human Caco2 cell homogenate assessed as half life by LC-MS/MS analysis; assay type: ADME, Colon; conditions: Caco-2 cell homogenate
Outline: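 Confluent Caco-2 cells (21–28 days) rinsed, sonicated, spun 2000 rpm 5 min; supernatant adjusted to 0.5 mg/mL protein. Homogenate mixed 1:1 with 200 µM compound in HBSS/HEPES. Sampled at 5–120 min, quenched with TFA-acidified water (pH 1–2). Endomorphin-1 run as enzyme-activity control. t1/2 by one-phase decay fit; 4 wells, ≥3 independent experiments.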

[3] = Apparent permeability across human Caco2 cells by LC-MS/MS analysis; assay type: ADME, cell-based; conditions: Caco-2
Outline: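 Caco-2 cells (passage 25–35, DMEM with 10% FBS, 1% NEAA) grown 21–28 days on 0.4 µm polycarbonate Transwell inserts; TEER 2.5–5 kΩ/cm2 before use. Rinsed with EDTA/DPBS then HBSS/25 mM HEPES pH 7.4, equilibrated 30 min at 37 °C. 200 µM apical dose; basolateral sampling at 30, 90, 120, 150 min. Papp from steady-state flux; 4 wells/experiment, ≥3 experiments; 14C mannitol control.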

[4] = Stability of the compound in human plasma assessed as half life by HPLC analysis; assay type: ADME, cell-free; outline: as §1
[5] = Drug level in Sprague-Dawley rat brain at 1 mg/kg, intranasal after 10 mins by LC-MS/MS analysis; assay type: ADME, organism-based; set-up: dose 1 mg/kg; conditions: inhaled or intranasal, read-out: Drug uptake
Outline: (§2)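 Male Sprague–Dawley rats (450–530 g, n = 4; 2 PBS controls) under xylazine/tiletamine–zolazepam anaesthesia. Dose given as 50 µL suspension in PBS pH 7.4 through a tube inserted 15 mm into the nasal cavity. CO2 euthanasia at 10 min. Tissues and blood homogenised or diluted in cold PBS, sonicated, acetonitrile-precipitated. Quantified against standards made in brain-homogenate matrix.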

[6] = Drug level in Sprague-Dawley rat olfactory bulb at 1 mg/kg, intranasal after 10 mins by LC-MS/MS analysis; assay type: ADME, organism-based; set-up: dose 1 mg/kg; conditions: inhaled or intranasal, read-out: Drug uptake; outline: as §2
[7] = Drug level in Sprague-Dawley rat blood at 1 mg/kg, intranasal after 10 mins by LC-MS/MS analysis; assay type: ADME, organism-based; set-up: dose 1 mg/kg; conditions: whole blood, inhaled or intranasal; outline: as §2
Plasma [8] = assay: Stability of the compound in human plasma assessed as degradation by HPLC analysis; assay type: ADME, cell-free; outline: as §1

Compound | half-life [2] [min] | Papp [3] [×10⁻⁶ cm/s] | other results
CCCCCC[C@@H](N)C(=O)N[C@@H](Cc1ccc(O)cc1)C(=O)NCC(=O)NCC(=O)N[C@@H](Cc1ccccc1)C(=O)N[C@@H](CC(C)C)C(N)=O | – | – | Stability (Plasma [1]): Stable
CCCCCCCCCC[C@H](NC(=O)[C@H](CC(C)C)NC(=O)[C@H](Cc1ccccc1)NC(=O)CNC(=O)CNC(=O)[C@@H](N)Cc1ccc(O)cc1)C(N)=O (H-YGGFL[Gly(decyl)]-NH2) | 16.4 | – | –
CCCCCC[C@H](NC(=O)[C@H](CC(C)C)NC(=O)[C@H](Cc1ccccc1)NC(=O)CNC(=O)CNC(=O)[C@H](Cc1ccc(O)cc1)NC(C)=O)C(N)=O (Ac-YGGFL[Aoc(2)]-NH2) | 13.8 | 0.763 | –
CCCCCCCCCC[C@H](NC(=O)[C@H](CC(C)C)NC(=O)[C@H](Cc1ccccc1)NC(=O)CNC(=O)CNC(=O)[C@H](Cc1ccc(O)cc1)NC(C)=O)C(N)=O (Ac-YGGFL[Gly(decyl)]-NH2) | 18.4 | – | –
CCCCCC[C@H](NC(=O)[C@H](CC(C)C)NC(=O)[C@H](Cc1ccccc1)NC(=O)CNC(=O)CNC(=O)[C@@H](N)Cc1ccc(O)cc1)C(N)=O (H-YGGFL[Aoc(2)]-NH2) | 5.4 | 0.00477 | –
CC(C)C[C@H](NC(=O)[C@H](Cc1ccccc1)NC(=O)CNC(=O)CNC(=O)[C@@H](N)Cc1ccc(O)cc1)C(=O)O [ENKEPHALIN] | – | 0.31 | –
CCCCCCCCCC[C@H](NC(C)=O)C(=O)N[C@@H](Cc1ccc(O)cc1)C(=O)NCC(=O)NCC(=O)N[C@@H](Cc1ccccc1)C(=O)N[C@@H](CC(C)C)C(N)=O (Ac-[Gly(decyl)]YGGFL-NH2) | 27 | – | –
CCCCCC[C@H](N)C(=O)N[C@@H](Cc1ccc(O)cc1)C(=O)NCC(=O)NCC(=O)N[C@@H](Cc1ccccc1)C(=O)N[C@@H](CC(C)C)C(N)=O | 31.7 | 2.51 | half-life [4]: 8.9 min; concentration at 10 min [5]: 13.5 nM; concentration at 10 min [6]: 59 nM; concentration at 10 min [7]: 6.53 nM; Stability (Plasma [8]): Unstable
CCCCCC[C@H](NC(C)=O)C(=O)N[C@@H](Cc1ccc(O)cc1)C(=O)NCC(=O)NCC(=O)N[C@@H](Cc1ccccc1)C(=O)N[C@@H](CC(C)C)C(N)=O (Ac-[Aoc(2)]YGGFL-NH2) | 83 | 1.06 | –
CCCCCCCCCC[C@H](N)C(=O)N[C@@H](Cc1ccc(O)cc1)C(=O)NCC(=O)NCC(=O)N[C@@H](Cc1ccccc1)C(=O)N[C@@H](CC(C)C)C(N)=O (H-[Gly(decyl)]YGGFL-NH2) | 14.7 | 2.43 | –
